Assays:
[1] = target: ADP-ribosylation factor GTPase-activating protein 1 (Rattus norvegicus) (UniProt Q62848); test: (§1) Inhibition of poly-histidine tagged full-length rat ARFGAP1 expressed in Sf9 cells assessed as remaining enzyme activity at 10 uM using purified WT ARF1 pre-loaded with [gamm-32P]-labeled GTP incubated for 5 mins before ARF1-GTP addition followed by 25 mins incubation by scintillation counting method
[2] = Synergistic agonist activity at Wnt/beta-catenin (unknown origin) expressed in Wnt-3A conditioned media stimulated with HEK293 cells incubated for 24 hrs by firefly luciferase based TOPflash reporter assay; assay type: cell-based; conditions: Homo sapiens, HEK293, 24 h
Method in brief: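 HEK293 cells stably transfected with TOPFlash reporter, stimulated with Wnt3A conditioned media plus compound for 24 h. Luciferase activity then read by Bright-Glo luminescence. EC50 (µM) derived, given as mean ± standard deviation.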

[3] = target: ADP-ribosylation factor GTPase-activating protein 1 (Rattus norvegicus) (UniProt Q62848); test: as §1, with “20” for “10”
HEK293 = test: Potency index, ratio of EC50 for QS11 to EC50 for test compound for synergistic agonist activity at Wnt/beta-catenin (unknown origin) expressed in Wnt-3A conditioned media stimulated with HEK293 cells incubated for 24 hrs by firefly luciferase based TOPflash reporter assay; assay type: cell-based; conditions: Homo sapiens

Chain of ADP-ribosylation factor GTPase-activating protein 1 (Rattus norvegicus) (Q62848 whole entry): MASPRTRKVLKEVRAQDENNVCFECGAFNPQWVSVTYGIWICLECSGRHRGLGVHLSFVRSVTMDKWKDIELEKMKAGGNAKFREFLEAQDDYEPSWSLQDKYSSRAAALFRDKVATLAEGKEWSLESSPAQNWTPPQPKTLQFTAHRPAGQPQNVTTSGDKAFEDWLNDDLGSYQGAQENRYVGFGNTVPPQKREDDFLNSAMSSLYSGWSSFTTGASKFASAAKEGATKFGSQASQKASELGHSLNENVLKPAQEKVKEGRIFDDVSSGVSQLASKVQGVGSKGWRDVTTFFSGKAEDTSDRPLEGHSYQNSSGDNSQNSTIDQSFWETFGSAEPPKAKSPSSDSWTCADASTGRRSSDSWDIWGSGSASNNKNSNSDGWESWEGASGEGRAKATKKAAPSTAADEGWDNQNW

SMILES	Activity [1]	EC50 [2]	Activity [3]	Ratio EC50 (HEK293)
FC(F)(F)c1cccc(Oc2nc(NCc3cccc4ccccc34)c3ncn(Cc4ccc(-c5ccccc5)cc4)c3n2)c1	16%	18 µM	12%	
COc1cc(OC)cc(Oc2nc(N[C@H](CO)Cc3ccccc3)c3ncn(Cc4ccc(-c5ccccc5)cc4)c3n2)c1	24%	1.9 µM	11%	
COc1cccc(Oc2nc(N[C@H](CO)Cc3ccccc3)c3ncn(Cc4ccc(-c5ccccc5)cc4)c3n2)c1	54%	3.3 µM	29%	
OC[C@H](Cc1ccccc1)Nc1nc(Oc2ccc3c(c2)CCC3)nc2c1ncn2-c1ccc(-c2ccccc2)cc1	50%	> 100 µM	32%	
c1ccc(CCNc2nc(Oc3ccc4ccccc4c3)nc3c2ncn3Cc2ccc(-c3ccccc3)cc2)cc1	90%	> 100 µM	86%	
c1ccc(CCNc2nc(Oc3cccc4ccccc34)nc3c2ncn3Cc2ccc(-c3ccccc3)cc2)cc1	32%	> 100 µM	20%	
COc1ccc(-c2ccc(Cn3cnc4c(N[C@H](CO)Cc5ccccc5)nc(Oc5ccc6c(c5)CCC6)nc43)cc2)cc1	42%	> 100 µM	34%	
OC[C@H](Cc1ccccc1)Nc1nc(Oc2ccc3c(c2)CCC3)nc2c1ncn2Cc1ccc(-c2ccccc2)cc1	33%	1.5 µM	10%	
COc1cccc(Oc2nc(NCCc3ccccc3)c3ncn(Cc4ccc(-c5ccccc5)cc4)c3n2)c1	46%	> 100 µM	40%	
COc1nc(N[C@H](CO)Cc2ccccc2)c2ncn(Cc3ccc(-c4ccccc4)cc3)c2n1	70%	2.6 µM	39%	
OC[C@H](Cc1ccccc1)Nc1nc(Oc2ccc3c(c2)CCC3)nc2c1ncn2Cc1cn(Cc2ccccc2)nn1	93%	> 100 µM	62%	
Cc1ccccc1-c1ccc(Cn2cnc3c(N[C@H](CO)Cc4ccccc4)nc(Oc4ccc5c(c4)CCC5)nc32)cc1	56%	> 100 µM	41%	
COC(=O)[C@H](Cc1ccccc1)Nc1nc(Oc2cccc3ccccc23)nc2c1ncn2Cc1ccc(-c2ccccc2)cc1	21%	3.4 µM	12%	
c1ccc(CCNc2nc(Oc3ccc4c(c3)OCO4)nc3c2ncn3Cc2ccc(-c3ccccc3)cc2)cc1	31%	> 100 µM	27%	
COC(=O)[C@H](Cc1ccccc1)Nc1nc(Oc2ccc3c(c2)OCO3)nc2c1ncn2Cc1ccc(-c2ccccc2)cc1	31%	1.1 µM	18%	
COC(=O)[C@H](Cc1ccccc1)Nc1nc(Oc2ccc3ccccc3c2)nc2c1ncn2Cc1ccc(-c2ccccc2)cc1	25%	0.65 µM	17%	2
OC[C@H](Cc1ccccc1)Nc1nc(Oc2ccc3c(c2)CCC3)nc2c1ncn2Cc1cn(-c2ccccc2)nn1	105%	> 100 µM	57%	
OC[C@H](Cc1ccccc1)Nc1nc(Oc2ccc3c(c2)CCC3)nc2c1ncn2Cc1ccc(Oc2ccccc2)cc1	42%	> 100 µM	40%	
c1ccc(-c2ccc(Cn3cnc4c(NCc5cccc6ccccc56)nc(Oc5ccc6c(c5)CCC6)nc43)cc2)cc1	74%	> 100 µM	63%	
CC[C@@H](CO)Nc1nc(Oc2ccc3ccccc3c2)nc2c1ncn2Cc1ccc(-c2ccccc2)cc1	41%	4 µM	24%	
CC[C@@H](CO)Nc1nc(Oc2ccc3c(c2)CCC3)nc2c1ncn2Cc1ccc(-c2ccccc2)cc1	90%	4.5 µM	57%	

SMILES	Activity [1]	EC50 [2]	Activity [3]	Ratio EC50 (HEK293)
Cc1ccccc1Cn1cc(Cn2cnc3c(N[C@H](CO)Cc4ccccc4)nc(Oc4ccc5c(c4)CCC5)nc32)nn1	50%	> 100 µM	27%	
OC[C@H](Cc1ccccc1)Nc1nc(Oc2cccc3ccccc23)nc2c1ncn2Cc1ccc(-c2ccccc2)cc1	35%	6.6 µM	24%	
c1ccc(-c2ccc(Cn3cnc4c(NCc5cccc6ccccc56)nc(Oc5ccc6c(c5)OCO6)nc43)cc2)cc1	35%	> 100 µM	34%	
OC[C@H](Cc1ccccc1)Nc1nc(Oc2ccc3c(c2)OCO3)nc2c1ncn2Cc1ccc(-c2ccccc2)cc1	49%	8.5 µM	39%	
CC(c1ccc(-c2ccccc2)cc1)n1cnc2c(N[C@H](CO)Cc3ccccc3)nc(Oc3ccc4c(c3)CCC4)nc21 (some centres not stated)	50%	2.6 µM	36%	
OC[C@H](Cc1ccccc1)Nc1nc(Oc2ccc3ccccc3c2)nc2c1ncn2Cc1ccc(-c2ccccc2)cc1	53%	4.4 µM	35%	
c1ccc(CCNc2nc(Oc3ccc4c(c3)CCC4)nc3c2ncn3Cc2ccc(-c3ccccc3)cc2)cc1	60%	> 100 µM	50%	
c1ccc(-c2ccc(Cn3cnc4c(NCc5cccc6ccccc56)nc(Oc5cccc6ccccc56)nc43)cc2)cc1	20%	> 100 µM	20%	
OC[C@H](Cc1ccccc1)Nc1nc(Oc2ccc3c(c2)CCC3)nc2c1ncn2Cc1ccccc1	117%	> 100 µM	113%	
CC[C@@H](CO)Nc1nc(Oc2ccc3c(c2)OCO3)nc2c1ncn2Cc1ccc(-c2ccccc2)cc1	70%	> 100 µM	32%	
O=[N+]([O-])c1ccc(Cn2cc(Cn3cnc4c(N[C@H](CO)Cc5ccccc5)nc(Oc5ccc6c(c5)CCC6)nc43)nn2)cc1	58%	> 100 µM	45%	
CC[C@@H](CO)Nc1nc(Oc2cccc3ccccc23)nc2c1ncn2Cc1ccc(-c2ccccc2)cc1	22%	1.3 µM	15%	
OC[C@H](Cc1ccccc1)Nc1nc(Oc2ccc3c(c2)CCC3)nc2c1ncn2CCOCc1ccccc1	106%	> 100 µM	109%	
FC(F)(F)c1cccc(Oc2nc(NCCc3ccccc3)c3ncn(Cc4ccc(-c5ccccc5)cc4)c3n2)c1	41%	> 100 µM	33%	
COc1ccc(Oc2nc(N[C@H](CO)Cc3ccccc3)c3ncn(Cc4ccc(-c5ccccc5)cc4)c3n2)cc1OC	55%	3.6 µM	22%	
OC[C@H](Cc1ccccc1)Nc1nc(N2CCOCC2)nc2c1ncn2Cc1ccc(-c2ccccc2)cc1	98%	1.5 µM	71%	
OC[C@H](Cc1ccccc1)Nc1nc(Oc2ccc3c(c2)CCC3)nc2c1ncn2Cc1ccc(-c2ccccc2F)cc1	81%	> 100 µM	47%	
COc1ccc(Cn2cc(Cn3cnc4c(N[C@H](CO)Cc5ccccc5)nc(Oc5ccc6c(c5)CCC6)nc43)nn2)cc1	98%	> 100 µM	75%	
c1ccc(-c2ccc(Cn3cnc4c(NCc5cccc6ccccc56)nc(Oc5ccc6ccccc6c5)nc43)cc2)cc1	53%	> 100 µM	31%	
OC[C@H](Cc1ccccc1)Nc1nc(Oc2cccc(C(F)(F)F)c2)nc2c1ncn2Cc1ccc(-c2ccccc2)cc1	81%	2.9 µM	78%	
COc1cccc(Oc2nc(NCc3cccc4ccccc34)c3ncn(Cc4ccc(-c5ccccc5)cc4)c3n2)c1	37%	> 100 µM	29%	

Reference: ChEMBL document CHEMBL3627670, “Structure-activity relationship studies of QS11, a small molecule Wnt synergistic agonist” (Bioorg Med Chem Lett, 2015)
